KCNQ1 block: blocks the human KCNQ1 potassium channel | P51787 | CHO-K1 KCNQ1, FluxOR thallium flux fluorescence; stronger effect = higher value | B-score at 10 µM | 310,000 compounds, 1.3% hits | AID 2642;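 active = compounds whose thallium flux B-score, printed positive for inhibition, exceeds three library SD while starting fluorescence stays within three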;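 also: channel opened by potassium depolarization with thallium stimulus after 20 min compound exposure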
KCNK3 block: human KCNK3 channel inhibition, primary screen; 340,000 compounds, 0.84% hits; CHO-KCNK3 thallium flux, FluxOR fluorescence; stronger effect = lower value; AID 602410; O14649; B-score at 10 µM;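 active = B-score under library mean minus 4 SD, starting fluorescence ratio at most library mean plus 5 SD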;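 also: more negative B-score means stronger inhibition of thallium flux through KCNK3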
hERG protect: shields human hERG channel from block by proarrhythmic agents; 310,000 compounds, 0.51% hits; activation (rescue from dofetilide block), less the hit threshold, % at 10 µM; Q12809; CHO-hERG, FluxOR thallium flux, dofetilide IC70 present;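 active = activation above the mean of controls blocked by dofetilide plus 5 SD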;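 also: thallium influx through hERG after potassium depolarization seen as dye fluorescence rise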
KCNQ1 pot: potentiates or activates the human KCNQ1 potassium channel. B-score at 10 µM. CHO-K1 KCNQ1, thallium flux FluxOR fluorescence; stronger effect = higher value. P51787. 310,000 compounds, 0.35% hits;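 active = fluorescence ratio B-score, a plate-corrected score, at least three library SD, with initial intensity B-score within 5 SD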
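Assay system: CHO-K1 cells stably expressing KCNQ1. Medium: assay buffer for compound exposure, DMSO matched across wells. Timing: 37 °C overnight plating, 90-min dark dye load, 20-min compound pretreatment. Signal: kinetic FluxOR fluorescence, 10 s baseline plus 110 s post-stimulus.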
KCNK9 inh: blocks the human KCNK9 two-pore domain potassium channel; Q9NPC2; HEK293 KCNK9, FluxOR thallium flux fluorescence; stronger effect = lower value; 310,000 compounds, 1.2% hits; B-score at 10 µM;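 active = ratio B-score over 3 SD below the library mean, with starting fluorescence within 5 SD of its mean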;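 also: negative B-score means less thallium flux so channel inhibition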
Target sequence (Q9NPC2 whole entry, looked up, the tested form may be a part): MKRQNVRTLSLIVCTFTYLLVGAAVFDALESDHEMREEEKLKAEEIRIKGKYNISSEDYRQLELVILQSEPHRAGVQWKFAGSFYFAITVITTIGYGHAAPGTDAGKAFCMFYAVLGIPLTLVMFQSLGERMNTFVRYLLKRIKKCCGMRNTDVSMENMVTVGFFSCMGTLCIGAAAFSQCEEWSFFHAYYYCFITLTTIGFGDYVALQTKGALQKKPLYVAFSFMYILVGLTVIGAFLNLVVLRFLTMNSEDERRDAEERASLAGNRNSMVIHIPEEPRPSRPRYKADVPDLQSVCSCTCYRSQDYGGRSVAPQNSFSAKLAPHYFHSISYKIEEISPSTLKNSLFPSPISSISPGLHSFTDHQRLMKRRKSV
KCNK9 block conf: human KCNK9 inhibitor confirmation | shares compounds with KCNK9 inh | HEK293 KCNK9 cells, FluxOR thallium flux fluorescence | inhibition, % at 10 µM | 4,900 compounds, 43% hits | AID 492992;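 active = thallium signal inhibited by more than 5 SD of the compound-free buffer control wells, on both duplicate plates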;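 also: 0% = assay buffer control wells without compound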
Kir2-1 spec: selectivity of KCNK9 modulators against mouse Kir2.1 | inhibition, % at 10 µM | AID 492993 | shares compounds with KCNK9 inh | Kir2.1 cells, FluxOR thallium flux fluorescence | 4,900 compounds, 4% hits;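 active = thallium signal drop more than 5 SD beyond the mean of the no-compound control wells, seen in both duplicate plates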;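 also: signal is fluorescence rise after thallium addition divided by baseline fluorescence; plate controls were assay buffer only for no effect and full block by chlorpromazine control for full effect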
HEK293 Tl ctr: second counter-screen for KCNK9 modulators: effect in non-induced cells | shares compounds with KCNK9 inh | non-induced KCNK9-HEK293, FluxOR thallium flux | inhibition, % at 10 µM | 4,900 compounds, 40% hits;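 active = thallium signal drop beyond 5 SD of the untreated control mean, on both duplicate plates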;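 also: plate controls were buffer only IC0 wells for no effect and SID17386958 at its maximal inhibitory level for full effect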
* = called active by the depositor; i = inactive; / = no result given. This is a sample that favours compounds with a hit; in the whole collection about 3.1% have one here.

SMILES	KCNQ1 block	KCNK3 block	hERG protect	KCNQ1 pot	KCNK9 inh	KCNK9 block conf	Kir2-1 spec	HEK293 Tl ctr
CCc1cccc(C)c1N(C(=O)Cn1c(COC)nc2ccccc21)C(C)COC (configuration not stated)	i	i	-10.2	i	-10*	40.5%*	i	25.0%*
Cc1cccc(-n2c(=S)[nH]c3sc4c(c3c2=O)CCc2ccccc2-4)c1	i	i	3.4	8*	i	i	i	i
C=CCOc1ccc(/C=C2\SC(=S)N(NS(=O)(=O)c3ccccc3)C2=O)cc1	i	i	-3.8	15*	i	i	i	i
CC(/C=C1\SC(=S)N(C(C(=O)O)C(C)C)C1=O)=C\c1ccccc1 (configuration not stated)	i	i	-14.7	i	i	i	i	i
Cc1ccc(NC(=O)C2CCCN(C(=O)c3ccc(Cl)cc3)C2)c(C)c1 (configuration not stated)	i	i	-9.2	i	i	/	/	/
N#CC1=C(S)N(c2ccc(F)cc2)C2(CCCCC2)NC1=O	i	i	-7.1	i	i	/	/	/
O=S(=O)(Cc1ccccc1Cl)NCCc1ccc(F)cc1	i	i	-9.1	i	i	/	/	/
CC(C)(CC(=O)O)CC(=O)N1CCN(c2nc3cc(Cl)ccc3s2)CC1	i	i	-3.3	i	i	/	/	/
COc1cccc(Cn2cnc3c(NS(=O)(=O)c4cccc(Cl)c4Cl)c(C)c(C)cc32)c1	i	i	-13.8	i	-12.6*	72.0%*	i	i
CCOc1cccc(OCCOCCOc2ccccc2C(C)=O)c1	i	i	-8.6	i	i	/	/	/
O=S(=O)(NCC(c1ccco1)N1CCN(c2ccccc2F)CC1)c1ccc2c(c1)OCCO2 (configuration not stated)	i	i	-9.8	i	i	/	/	/
CC(C)(C)N(Cc1ccccc1)C(=O)c1ccc(Cl)cc1[N+](=O)[O-]	i	i	-20.0	i	i	i	i	i
CN(C)S(=O)(=O)Oc1ccsc1C(=O)Nc1ccc(Cl)cc1	i	-11.1*	-7.6	i	-11.1*	33.0%*	i	39.5%*
COc1ccccc1OCC(=O)/C=C1/N(C)c2ccccc2C1(C)C	i	i	-22.5	i	i	/	/	/
Cc1ccc(S(=O)(=O)c2cccc(S(=O)(=O)N3CCCC3)c2)cc1S(=O)(=O)N1CCCC1	i	i	-7.9	i	-15.8*	31.5%*	i	26.0%*
Cc1ccc(N(Cc2ccccc2)C(=O)c2cc(S(=O)(=O)N3CCOCC3)ccc2F)cc1	/	i	/	/	/	/	/	/
COC(=O)N/N=C/c1cc(Br)ccc1O	i	i	-2.8	i	i	/	/	/
CC(/C=C1\SC(=S)N(NC(=O)c2ccc(C)cc2)C1=O)=C\c1ccccc1	i	i	-12.1	i	i	/	/	/
O=c1c2ccccc2n(CC(O)CN2CCOCC2)c2ccccc12 (configuration not stated)	i	i	-2.1	i	-14*	33.0%*	i	i
O=C(NC1CCCC1)c1cc2nc(-c3ccccc3)cc(-c3ccccc3)n2n1	i	i	-9.0	i	i	/	/	/
COc1ccc(N2CSC3=C(C#N)C(c4cccc(OC)c4OC)CC(=O)N3C2)cc1 (configuration not stated)	i	i	-9.2	i	i	/	/	/
CC(=O)Nc1ccc(S[C@@H](CCN2CC[C@H](C(C)(C)C)CCC2=O)c2ccccc2)cc1	/	i	/	/	/	/	/	/
COc1ccc2ccccc2c1CNC(C)c1ccccc1 (configuration not stated)	i	i	-1.9	i	i	i	i	i
O=C(Nc1cccnc1)c1cn(-c2ccccc2)nc1-c1cccs1	i	i	-7.9	i	i	/	/	/
Cn1c(=O)c2nc(-c3ccc(Cl)cc3Cl)oc2c2ccccc21	i	i	-4.4	i	-10.2*	27.5%*	i	32.5%*
SMILES	KCNQ1 block	KCNK3 block	hERG protect	KCNQ1 pot	KCNK9 inh	KCNK9 block conf	Kir2-1 spec	HEK293 Tl ctr
COc1ccc([C@@H]2[C@@H]3C(=O)N(C(C)(C)C)C(=O)[C@@H]3[C@]3(Cc4ccccc4)C(=O)N(c4cccc(Cl)c4)C(=O)N23)cc1	i	i	-9.3	i	i	/	/	/
Cc1ccc(C)c(S(=O)(=O)NCC(c2ccco2)N2CCc3ccccc3C2)c1 (configuration not stated)	i	i	-7.7	i	-10.7*	48.0%*	i	41.0%*
Cc1ccc(C)c2nc3sc(C(=O)N4CCCc5ccccc54)c(N)c3cc12	i	i	-21.2	i	-9.13*	39.0%*	i	73.0%*
Cc1onc(-c2ccccc2)c1CNS(=O)(=O)c1ccccc1[N+](=O)[O-]	i	i	-5.7	i	i	/	/	/
COc1ccc(C(CNC(=O)COc2cccc(C(F)(F)F)c2)N2CCCC2)cc1 (configuration not stated)	/	i	/	/	/	/	/	/
Cc1ccc(NS(=O)(=O)c2ccc3c(c2)NC(=O)CCS3)c(C)c1	i	i	-2.5	i	i	/	/	/
O=C(NNC(=O)c1cc(-c2ccncc2)nc2ccccc12)Nc1ccc(F)cc1	i	i	-8.0	i	i	/	/	/
COc1ccc(NC(=O)CSc2nc(=O)n(CCN(C)C)c3c2CCCC3)cc1	i	i	-17.6	i	i	/	/	/
C=CCn1c(COc2ccc3c(c2)CCCC3)nnc1SCC(=O)Nc1cccc(SC)c1	9*	i	-10.4	i	i	i	i	29.5%*
CCN(CC)CCOc1ccc(/C(=C(\Cl)c2ccccc2)c2ccccc2)cc1	11*	i	-33.7	i	i	i	i	i
CCN(CC)CCCN(C(=O)c1cccs1)c1nc(-c2ccc(OC)cc2)cs1	i	i	-12.6	i	i	/	/	/
OC(CSc1c(Cl)cccc1Cl)CN1CCN(c2ccccc2F)CC1 (configuration not stated)	i	i	-25.5	i	i	i	i	i

High-throughput results as filed in PubChem BioAssay.
